From ChEMBL document CHEMBL3045304, “Sesquiterpene lactones with potential use as natural herbicide models. 2. guaianolides” (2000)
Activity calls are given as the source filed them. The rule behind the calls is not given here.

How the values were obtained:
Lepidium sativum [1] = experiment: Stimulation of root length of Lepidium sativum at 0.1 mM or 1 mM after 5 days relative to untreated control; assay type: functional
Triticum aestivum [2] = experiment: Stimulation of hypocotyl length of Triticum aestivum cv. Cortex (wheat) at 0.1 mM or 1 mM after 5 days relative to untreated control; assay type: functional
In short: (§1)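 Wheat: 10 seeds per dish on filter paper with 5 mL test solution, 5 days in the dark at 25 °C, 10 replicates per concentration. Stock test solutions were 10^-3 or 10^-4 M in 10 mM MES, with lower levels made by dilution, all at pH 6.0. Parallel controls were run. Output is % difference from control.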

Solanum lycopersicum [3] = experiment: Inhibition of hypocotyl length of Solanum lycopersicum cv. Tres Cantos (tomato) at 0.1 mM or 1 mM after 5 days relative to untreated control; assay type: functional
In short: (§2)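 Lettuce and tomato seeds, 25 per dish on filter paper, received 5 mL test solution. Incubation was 5 days in the dark at 25 °C, with four replicates per concentration. Solutions were made at 10^-3 or 10^-4 M in 10 mM MES, diluted serially, and adjusted to pH 6.0. Parallel controls were run. Results are % difference from control.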

Triticum aestivum [4] = experiment: Inhibition of root length of Triticum aestivum cv. Cortex (wheat) at 0.1 mM or 1 mM after 5 days relative to untreated control; assay type: functional; in short: as §1
Lactuca sativa [5] = experiment: Stimulation of hypocotyl length of Lactuca sativa cv. Roman (lettuce) at 0.1 mM or 1 mM after 5 days relative to untreated control; assay type: functional; in short: as §2
Allium cepa [6] = experiment: Inhibition of germination of Allium cepa cv. Valenciana (onion) at 0.1 mM or 1 mM after 5 days relative to untreated control; assay type: functional
Allium cepa [7] = experiment: Stimulation of hypocotyl length of Allium cepa cv. Valenciana (onion) at 0.1 mM or 1 mM after 7 days relative to untreated control
Allium cepa [8] = experiment: Stimulation of root length of Allium cepa cv. Valenciana (onion) at 0.1 mM or 1 mM after 7 days relative to untreated control
Lepidium sativum [9] = experiment: Stimulation of hypocotyl length of Lepidium sativum at 0.1 mM or 1 mM after 5 days relative to untreated control; assay type: functional
Allium cepa [10] = experiment: Inhibition of hypocotyl length of Allium cepa cv. Valenciana (onion) at 0.1 mM or 1 mM after 7 days relative to untreated control
Triticum aestivum [11] = experiment: Stimulation of germination of Triticum aestivum cv. Cortex (wheat) at 0.1 mM or 1 mM after 5 days relative to untreated control; assay type: functional; in short: as §1
Triticum aestivum [12] = experiment: Inhibition of germination of Triticum aestivum cv. Cortex (wheat) at 0.1 mM or 1 mM after 5 days relative to untreated control; assay type: functional; in short: as §1
Allium cepa [13] = experiment: Stimulation of germination of Allium cepa cv. Valenciana (onion) at 0.1 mM or 1 mM after 7 days relative to untreated control
Lepidium sativum [14] = experiment: Inhibition of hypocotyl length of Lepidium sativum at 0.1 mM or 1 mM after 4 days relative to untreated control
Solanum lycopersicum [15] = experiment: Stimulation of hypocotyl length of Solanum lycopersicum cv. Tres Cantos (tomato) at 0.1 mM or 1 mM after 5 days relative to untreated control; assay type: functional; in short: as §2
Lepidium sativum [16] = experiment: Inhibition of germination of Lepidium sativum at 0.1 mM or 1 mM after 4 days relative to untreated control
Lactuca sativa [17] = experiment: Inhibition of root length of Lactuca sativa cv. Roman (lettuce) at 0.1 mM or 1 mM after 5 days relative to untreated control; assay type: functional; in short: as §2
Solanum lycopersicum [18] = experiment: Inhibition of root length of Solanum lycopersicum cv. Tres Cantos (tomato) at 0.1 mM or 1 mM after 5 days relative to untreated control; assay type: functional; in short: as §2
Lactuca sativa [19] = experiment: Inhibition of germination of Lactuca sativa cv. Roman (lettuce) at 0.1 mM or 1 mM after 5 days relative to untreated control; assay type: functional; in short: as §2
Lepidium sativum [20] = experiment: Inhibition of root length of Lepidium sativum at 0.1 mM or 1 mM after 4 days relative to untreated control
Lactuca sativa [21] = experiment: Inhibition of hypocotyl length of Lactuca sativa cv. Roman (lettuce) at 0.1 mM or 1 mM after 5 days relative to untreated control; assay type: functional; in short: as §2
Triticum aestivum [22] = experiment: Stimulation of root length of Triticum aestivum cv. Cortex (wheat) at 0.1 mM or 1 mM after 5 days relative to untreated control; assay type: functional; in short: as §1
Triticum aestivum [23] = experiment: Inhibition of hypocotyl length of Triticum aestivum cv. Cortex (wheat) at 0.1 mM or 1 mM after 5 days relative to untreated control; assay type: functional; in short: as §1
Lactuca sativa [24] = experiment: Stimulation of germination of Lactuca sativa cv. Roman (lettuce) at 0.1 mM or 1 mM after 5 days relative to untreated control; assay type: functional; in short: as §2
Solanum lycopersicum [25] = experiment: Stimulation of root length of Solanum lycopersicum cv. Tres Cantos (tomato) at 0.1 mM or 1 mM after 5 days relative to untreated control; assay type: functional; in short: as §2
Solanum lycopersicum [26] = experiment: Stimulation of germination of Solanum lycopersicum cv. Tres Cantos (tomato) at 0.1 mM or 1 mM after 5 days relative to untreated control; assay type: functional; in short: as §2
Allium cepa [27] = experiment: Inhibition of root length of Allium cepa cv. Valenciana (onion) at 0.1 mM or 1 mM after 5 days relative to untreated control; assay type: functional
Solanum lycopersicum [28] = experiment: Inhibition of germination of Solanum lycopersicum cv. Tres Cantos (tomato) at 0.1 mM or 1 mM after 5 days relative to untreated control; assay type: functional; in short: as §2
Lactuca sativa [29] = experiment: Stimulation of root length of Lactuca sativa cv. Roman (lettuce) at 0.1 mM or 1 mM after 5 days relative to untreated control; assay type: functional; in short: as §2
Lepidium sativum [30] = experiment: Inhibition of germination of Lepidium sativum at 0.1 mM or 1 mM after 5 days relative to untreated control; assay type: functional
Lepidium sativum [31] = experiment: Inhibition of germination of Lepidium sativum at 0.1 mM or 1 mM after 4 days relative to untreated control; set-up: scale not given: the % may be the effect or the level left

Row | SMILES | Activity (Lepidium sativum [1]) | Activity (Triticum aestivum [2]) [%] | Activity (Lactuca sativa [5]) [%] | inhibition (Allium cepa [6]) | Activity (Allium cepa [7]) | Activity (Allium cepa [8]) | Activity (Lepidium sativum [9]) | inhibition (Allium cepa [10]) | Activity (Triticum aestivum [11]) | Activity (Allium cepa [13]) | inhibition (Lepidium sativum [14]) | Activity (Solanum lycopersicum [15]) | inhibition (INH) (Lactuca sativa [17]) [%] | inhibition (Lactuca sativa [19]) | inhibition (INH) (Lactuca sativa [21]) [%] | Activity (Triticum aestivum [22]) | inhibition (INH) (Triticum aestivum [23]) [%] | Activity (Lactuca sativa [24]) | Activity (Solanum lycopersicum [25]) | Activity (Solanum lycopersicum [26]) | further results
1 | C=C1C(=O)O[C@H]2[C@H]1CCC(=C)[C@]1(O)C[C@@H](O)C(=C)[C@]21O | <20% | <20 | 20 | inactive | inactive | inactive | inactive | inactive | inactive | inactive | inactive | inactive | <20 | inactive | 20 | <20% | <20 | inactive | inactive | <20% | inhibition (Solanum lycopersicum [3]): inactive; inhibition (INH) (Triticum aestivum [4]): <20%; inhibition (Triticum aestivum [12]): inactive; Activity (Lepidium sativum [16]): inactive; inhibition (Lepidium sativum [16]): inactive; inhibition (Solanum lycopersicum [18]): inactive; inhibition (INH) (Lepidium sativum [20]): <20%; inhibition (Allium cepa [27]): inactive; inhibition (INH) (Solanum lycopersicum [28]): <20%; Activity (Lactuca sativa [29]): <20%
2 | C=C1[C@@H]2[C@H]3OC(=O)C(=C)[C@@H]3CCC(=C)[C@@H]2C[C@@H]1O [ZALUZANIN C] | <20% | 20 | 20 | inactive | inactive | inactive | inactive | inactive | <20% | inactive | inactive | inactive | 20 | inactive | 20 | 20% | 20 | inactive | <20% | inactive | inhibition (Solanum lycopersicum [3]): inactive; inhibition (INH) (Triticum aestivum [4]): 20%; inhibition (INH) (Lepidium sativum [30]): <20%; inhibition (INH) (Triticum aestivum [12]): <20%; inhibition (INH) (Solanum lycopersicum [18]): <20%; inhibition (INH) (Lepidium sativum [20]): <20%; Activity (Lepidium sativum [31]): <20%; inhibition (Allium cepa [27]): inactive; inhibition (Solanum lycopersicum [28]): inactive; Activity (Lactuca sativa [29]): 20%
3 | CC(=O)O[C@H]1CC(C)=C2C(=O)C=C(C)[C@@H]2[C@H]2OC(=O)[C@H](C)[C@H]21 [8ALPHA-ACETOXYACHILLIN] | inactive | <20 | <20 | inactive | inactive | inactive | inactive | inactive | 20% | inactive | inactive | <20% | <20 | inactive | <20 | inactive | <20 | inactive | inactive | inactive | inhibition (INH) (Solanum lycopersicum [3]): <20%; inhibition (Triticum aestivum [4]): inactive; inhibition (INH) (Triticum aestivum [12]): 20%; Activity (Lepidium sativum [16]): inactive; inhibition (Lepidium sativum [16]): inactive; inhibition (Solanum lycopersicum [18]): inactive; inhibition (Lepidium sativum [20]): inactive; inhibition (Allium cepa [27]): inactive; inhibition (Solanum lycopersicum [28]): inactive; Activity (Lactuca sativa [29]): <20%
